Measurements reported in ChEMBL document CHEMBL1926509, “Discovery of pyrazolo[1,5-a]pyridines as p110α-selective PI3 kinase inhibitors” (Bioorg Med Chem, 2012).

Legend:
Mus musculus [1] = assay: Toxicity in human HCT116 cells xenografted Rag1 knockout mouse assessed as mortality at 20 mg/kg, ip qd for 14 days; type: organism-based, HCT-116; set-up: dose 20 mg/kg, route intraperitoneal; settings: in vivo, 336 h
How it was run: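 Age-matched specific pathogen-free female Rag1-/- mice bearing subcutaneous HCT-116 tumours (5 × 10⁶ cells inoculated in PBS), n = 7 per group. Drug given ip at 20 mg/kg once daily for 14 days in 7.5% DMSO/42.5% PEG-400/20% 2-hydroxypropyl-β-cyclodextrin/30% water; controls received vehicle alone. Bodyweight recorded daily; mice culled when weight loss exceeded 20% of starting weight.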

HCT-116 = assay: Antitumor activity against human HCT116 cells xenografted in Rag1 knockout mouse assessed as tumor growth inhibition at 20 mg/kg, ip qd for 14 days relative to untreated control; type: functional; settings: HCT-116, ip, 336 h, route intraperitoneal, read-out: GI
How it was run: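 Female specific-pathogen-free Rag1−/− mice, age-matched, inoculated subcutaneously with 5×10⁶ HCT-116 cells in PBS. Dosed ip at 20 mg/kg q.d. for 14 days in 7.5% DMSO/42.5% PEG-400/20% hydroxypropyl-β-cyclodextrin/30% water; controls received vehicle only; n = 7 per group. Tumour volume measured three times weekly; 1-way ANOVA with Holm-Sidak comparison at study end.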

Mus musculus [2] = assay: Toxicity in human HCT116 cells xenografted Rag1 knockout mouse assessed as body weight loss at 20 mg/kg, ip qd measured up to day 10; type: organism-based, HCT-116; set-up: dose 20 mg/kg, route intraperitoneal; settings: in vivo
How it was run: (§1)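 Female specific-pathogen-free Rag1−/− mice carrying subcutaneous HCT-116 tumours, given 20 mg/kg ip daily for 14 days in a DMSO/PEG-400/hydroxypropyl-β-cyclodextrin/water vehicle; controls received vehicle; n = 7 per group. Bodyweight recorded daily; mice culled if loss exceeded 20% of starting weight.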

Mus musculus [3] = assay: Toxicity in human HCT116 cells xenografted Rag1 knockout mouse assessed as body weight loss at 20 mg/kg, ip qd measured after 10 days relative to untreated control; type: organism-based, HCT-116; set-up: dose 20 mg/kg, route intraperitoneal; settings: in vivo, 240 h; how it was run: as §1

## Cc1ccc([N+](=O)[O-])cc1S(=O)(=O)N(C)/N=C/c1cnc2ccc(Br)cn12
Mus musculus [1]
  Activity: Non-toxic
HCT-116
  inhibition in vivo at 20 mg/kg: 23.2%
Mus musculus [2]
  Activity: Non-toxic
Mus musculus [3]
  Activity: 15%
